The source made the active and inactive calls. No cut-off for these calls is given here.
How the values were obtained:
Mus musculus [1] = experiment: Antiinflammatory activity against carrageenan-induced paw edema in Swiss albino mouse assessed as swelling thickness at 100 mg/kg, po after 90 mins; format: functional
How it was run: (§1)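 Oral dosing in 0.5% CMC; vehicle to controls. Then carrageenan (0.5 mg/25 ll, freshly suspended in 154 mM saline) injected into the right hind paw subplantar tissue; saline into the left paw. Right-left footpad thickness difference measured by dial gauge calliper every 90 min over 6 h. Inhibition % is relative to vehicle control. n = 6; mean ± SEM.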

Mus musculus [2] = experiment: Inhibition of carrageenan-induced paw edema in Swiss albino mouse at 100 mg/kg, po after 90 mins relative to control; format: functional; details: 1.5 h; how it was run: as §1
Mus musculus [3] = experiment: Antiinflammatory activity against carrageenan-induced paw edema in Swiss albino mouse assessed as swelling thickness at 50 mg/kg, po after 180 mins; format: functional; how it was run: as §1
Mus musculus [4] = experiment: Inhibition of p-benzoquinone-induced writhing in Swiss albino mouse at 200 mg/kg, po relative to control; format: functional
How it was run: (§2)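 Mice, n = 6 per group, dosed orally with a suspension in 0.5% sodium CMC. 60 min later, 0.1 ml/10 g of 2.5% […] p-benzoquinone in distilled water given ip. Abdominal writhes counted per animal for 15 min, starting 5 min after injection. Expressed as % change in mean writhing count versus vehicle controls.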

Mus musculus [5] = experiment: Inhibition of carrageenan-induced paw edema in Swiss albino mouse at 50 mg/kg, po after 270 mins relative to control; format: functional; details: 4.5 h
How it was run: (§3)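 Mice, n = 6 per group. Test agent given orally as a suspension in 0.5% sodium CMC in distilled water; controls received vehicle only. Afterwards, 0.5 mg/25 ll carrageenan in saline (154 mM NaCl) injected subplantar into the right hind paw, saline into the left. Right-minus-left footpad thickness measured by dial gauge caliper every 90 min for 6 h. Inhibition is relative to vehicle-control group means.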

Mus musculus [6] = experiment: Inhibition of p-benzoquinone-induced writhing in Swiss albino mouse at 25 mg/kg, po relative to control; format: functional; how it was run: as §2
Mus musculus [7] = experiment: Antiinflammatory activity against carrageenan-induced paw edema in Swiss albino mouse assessed as swelling thickness at 200 mg/kg, po after 90 mins; format: functional; how it was run: as §1
Mus musculus [8] = experiment: Antiinflammatory activity against carrageenan-induced paw edema in Swiss albino mouse assessed as swelling thickness at 200 mg/kg, po after 180 mins; format: functional; how it was run: as §1
Mus musculus [9] = experiment: Antiinflammatory activity against carrageenan-induced paw edema in Swiss albino mouse assessed as swelling thickness at 25 mg/kg, po after 180 mins; format: functional; how it was run: as §1
Mus musculus [10] = experiment: Analgesic activity against p-benzoquinone-induced abdominal constriction in Swiss albino mouse assessed as number of writhings at 100 mg/kg, po; format: functional, Abdomen
How it was run: (§4)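 Test samples given orally in 0.5% CMC; vehicle to controls. 60 min later, 2.5% (v/v) p-benzoquinone in distilled water, 0.1 ml/10 g, given i.p. Mice housed singly; writhes counted for 15 min starting 5 min after injection. Activity is % change from vehicle controls. n = 6; mean ± SEM.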

Mus musculus [11] = experiment: Acute toxicity in Swiss albino mouse assessed as lethal effect at 100 mg/kg/day, po after 72 hrs; format: organism-based; set-up: route oral; details: in vivo
How it was run: (§5)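 Oral single dose suspended in 0.5% carboxymethylcellulose, given after a 24 h fast; food and water returned 1 h after dosing. Vehicle-only controls. Mice observed at 1 h, then once daily for 72 h, for toxic signs and mortality.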

Mus musculus [12] = experiment: Analgesic activity against p-benzoquinone-induced abdominal constriction in Swiss albino mouse assessed as number of writhings at 50 mg/kg, po; format: functional, Abdomen; how it was run: as §4
Mus musculus [13] = experiment: Acute toxicity in Swiss albino mouse assessed as lethal effect at 50 mg/kg/day, po after 72 hrs; format: organism-based; set-up: route oral; details: in vivo; how it was run: as §5
Mus musculus [14] = experiment: Antiinflammatory activity against carrageenan-induced paw edema in Swiss albino mouse assessed as swelling thickness at 50 mg/kg, po after 90 mins; format: functional; how it was run: as §1
Mus musculus [15] = experiment: Antiinflammatory activity against carrageenan-induced paw edema in Swiss albino mouse assessed as swelling thickness at 25 mg/kg, po after 270 mins; format: functional; how it was run: as §1
Mus musculus [16] = experiment: Inhibition of carrageenan-induced paw edema in Swiss albino mouse at 200 mg/kg, po after 360 mins relative to control; format: functional; details: 6 h; how it was run: as §1
Mus musculus [17] = experiment: Inhibition of carrageenan-induced paw edema in Swiss albino mouse at 50 mg/kg, po after 90 mins relative to control; format: functional; details: 1.5 h; how it was run: as §3
Mus musculus [18] = experiment: Antiinflammatory activity against carrageenan-induced paw edema in Swiss albino mouse assessed as swelling thickness at 200 mg/kg, po after 360 mins; format: functional; how it was run: as §1
Mus musculus [19] = experiment: Antiinflammatory activity against carrageenan-induced paw edema in Swiss albino mouse assessed as swelling thickness at 50 mg/kg, po after 270 mins; format: functional; how it was run: as §1
Mus musculus [20] = experiment: Antiinflammatory activity against carrageenan-induced paw edema in Swiss albino mouse assessed as swelling thickness at 25 mg/kg, po after 90 mins; format: functional; how it was run: as §1
Mus musculus [21] = experiment: Analgesic activity against p-benzoquinone-induced abdominal constriction in Swiss albino mouse assessed as number of writhings at 25 mg/kg, po; format: functional, Abdomen; how it was run: as §4
Mus musculus [22] = experiment: Inhibition of carrageenan-induced paw edema in Swiss albino mouse at 50 mg/kg, po after 360 mins relative to control; format: functional; details: 6 h; how it was run: as §3
Mus musculus [23] = experiment: Antiinflammatory activity against carrageenan-induced paw edema in Swiss albino mouse assessed as swelling thickness at 50 mg/kg, po after 360 mins; format: functional; how it was run: as §1
Mus musculus [24] = experiment: Antiinflammatory activity against carrageenan-induced paw edema in Swiss albino mouse assessed as swelling thickness at 100 mg/kg, po after 180 mins; format: functional; how it was run: as §1
Mus musculus [25] = experiment: Inhibition of carrageenan-induced paw edema in Swiss albino mouse at 100 mg/kg, po after 270 mins relative to control; format: functional; details: 4.5 h; how it was run: as §1
Mus musculus [26] = experiment: Inhibition of carrageenan-induced paw edema in Swiss albino mouse at 25 mg/kg, po after 90 mins relative to control; format: functional; details: 1.5 h; how it was run: as §1
Mus musculus [27] = experiment: Inhibition of carrageenan-induced paw edema in Swiss albino mouse at 200 mg/kg, po after 90 mins relative to control; format: functional; details: 1.5 h; how it was run: as §1
Mus musculus [28] = experiment: Antiinflammatory activity against carrageenan-induced paw edema in Swiss albino mouse assessed as swelling thickness at 200 mg/kg, po after 270 mins; format: functional; how it was run: as §1
Mus musculus [29] = experiment: Acute toxicity in Swiss albino mouse assessed as lethal effect at 200 mg/kg/day, po after 72 hrs; format: organism-based; set-up: route oral; details: in vivo; how it was run: as §5
Mus musculus [30] = experiment: Inhibition of carrageenan-induced paw edema in Swiss albino mouse at 25 mg/kg, po after 270 mins relative to control; format: functional; details: 4.5 h; how it was run: as §1
Mus musculus [31] = experiment: Inhibition of carrageenan-induced paw edema in Swiss albino mouse at 100 mg/kg, po after 360 mins relative to control; format: functional; details: 6 h; how it was run: as §1
Mus musculus [32] = experiment: Antiinflammatory activity against carrageenan-induced paw edema in Swiss albino mouse assessed as swelling thickness at 25 mg/kg, po after 360 mins; format: functional; how it was run: as §1
Mus musculus [33] = experiment: Inhibition of carrageenan-induced paw edema in Swiss albino mouse at 25 mg/kg, po after 180 mins relative to control; format: functional; details: 3 h; how it was run: as §1
Mus musculus [34] = experiment: Gastric-ulcerogenic effect in Swiss albino mouse assessed as lesions at 25 mg/kg, po; format: functional, organism-based; set-up: dose 25 mg/kg
How it was run: (§6)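 Mice killed under deep ether anesthesia 3 h after the writhing test; the oral dose in 0.5% CMC was the one used in that test. Stomachs removed, opened along the great curvature and examined under a dissecting microscope for lesions or bleeding. Reported as ratio of ulceration; n = 6.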

Mus musculus [35] = experiment: Inhibition of p-benzoquinone-induced writhing in Swiss albino mouse at 100 mg/kg, po relative to control; format: functional; how it was run: as §2
Mus musculus [36] = experiment: Inhibition of carrageenan-induced paw edema in Swiss albino mouse at 100 mg/kg, po after 180 mins relative to control; format: functional; details: 3 h; how it was run: as §1
Mus musculus [37] = experiment: Analgesic activity against p-benzoquinone-induced abdominal constriction in Swiss albino mouse assessed as number of writhings at 200 mg/kg, po; format: functional, Abdomen; how it was run: as §4
Mus musculus [38] = experiment: Inhibition of carrageenan-induced paw edema in Swiss albino mouse at 25 mg/kg, po after 360 mins relative to control; format: functional; details: 6 h; how it was run: as §1
Mus musculus [39] = experiment: Antiinflammatory activity against carrageenan-induced paw edema in Swiss albino mouse assessed as swelling thickness at 100 mg/kg, po after 270 mins; format: functional; how it was run: as §1
Mus musculus [40] = experiment: Inhibition of carrageenan-induced paw edema in Swiss albino mouse at 50 mg/kg, po after 180 mins relative to control; format: functional; details: 3 h; how it was run: as §1
Mus musculus [41] = experiment: Acute toxicity in Swiss albino mouse assessed as lethal effect at 25 mg/kg/day, po after 72 hrs; format: organism-based; set-up: route oral; details: in vivo; how it was run: as §5
Mus musculus [42] = experiment: Antiinflammatory activity against carrageenan-induced paw edema in Swiss albino mouse assessed as swelling thickness at 100 mg/kg, po after 360 mins; format: functional; how it was run: as §1
Mus musculus [43] = experiment: Inhibition of p-benzoquinone-induced writhing in Swiss albino mouse at 50 mg/kg, po relative to control; format: functional; how it was run: as §2
Mus musculus [44] = experiment: Inhibition of carrageenan-induced paw edema in Swiss albino mouse at 200 mg/kg, po after 270 mins relative to control; format: functional; details: 4.5 h; how it was run: as §1
Mus musculus [45] = experiment: Gastric-ulcerogenic effect in Swiss albino mouse assessed as lesions at 50 mg/kg, po; format: functional, organism-based; set-up: dose 50 mg/kg; how it was run: as §6

CCSc1nc(-c2ccc(Cl)cc2)n[nH]1
Activity (Mus musculus [1]): 34.3 10^-2mm | inhibition in vivo at 100 mg/kg (Mus musculus [2]): 23.4% | Activity (Mus musculus [3]): 43.2 10^-2mm | inhibition in vivo at 200 mg/kg (Mus musculus [4]): 12.8% | inhibition in vivo at 50 mg/kg (Mus musculus [5]): 29.3% | inhibition in vivo at 25 mg/kg (Mus musculus [6]): 12.3% | Activity (Mus musculus [7]): 51.8 10^-2mm | Activity (Mus musculus [8]): 59.9 10^-2mm | Activity (Mus musculus [9]): 49.9 10^-2mm | Activity (Mus musculus [10]): 33.8 | Activity (Mus musculus [11]): Non-toxic | Activity (Mus musculus [12]): 34.2 | Activity (Mus musculus [13]): Non-toxic | Activity (Mus musculus [14]): 39.1 10^-2mm | Activity (Mus musculus [15]): 63.5 10^-2mm | inhibition in vivo at 200 mg/kg (Mus musculus [16]): 3.4% | inhibition in vivo at 50 mg/kg (Mus musculus [17]): 26.5% | Activity (Mus musculus [18]): 74.2 10^-2mm | Activity (Mus musculus [19]): 45.8 10^-2mm | Activity (Mus musculus [20]): 45.9 10^-2mm | Activity (Mus musculus [21]): 45.1 | inhibition in vivo at 50 mg/kg (Mus musculus [22]): 40.1% | Activity (Mus musculus [23]): 43.1 10^-2mm | Activity (Mus musculus [24]): 38.2 10^-2mm | inhibition in vivo at 100 mg/kg (Mus musculus [25]): 30.8% | inhibition in vivo at 25 mg/kg (Mus musculus [26]): 13.7% | inhibition in vivo at 200 mg/kg (Mus musculus [27]): 2.6% | Activity (Mus musculus [28]): 63.5 10^-2mm | Activity (Mus musculus [29]): Non-toxic | inhibition in vivo at 25 mg/kg (Mus musculus [30]): 16.9% | inhibition in vivo at 100 mg/kg (Mus musculus [31]): 35.8% | Activity (Mus musculus [32]): 59.7 10^-2mm | inhibition in vivo at 25 mg/kg (Mus musculus [33]): 15.9% | Activity (Mus musculus [34]): Active | inhibition in vivo at 100 mg/kg (Mus musculus [35]): 28.5% | inhibition in vivo at 100 mg/kg (Mus musculus [36]): 25.8% | Activity (Mus musculus [37]): 44.8 | inhibition in vivo at 25 mg/kg (Mus musculus [38]): 17.1% | Activity (Mus musculus [39]): 40.7 10^-2mm | inhibition in vivo at 50 mg/kg (Mus musculus [40]): 27.3% | Activity (Mus musculus [41]): Non-toxic | Activity (Mus musculus [42]): 44.2 10^-2mm | inhibition in vivo at 50 mg/kg (Mus musculus [43]): 33.5% | inhibition in vivo at 200 mg/kg (Mus musculus [44]): 2% | Activity (Mus musculus [45]): Active

— ChEMBL document CHEMBL1142894, “Preparation of 5-aryl-3-alkylthio-l,2,4-triazoles and corresponding sulfones with antiinflammatory-analgesic activity” (Bioorg Med Chem, 2007)
